# Data taken from ChEMBL document CHEMBL3272095, “Synthesis and antiviral activity of 5- and 5'-substituted thymidine analogs” (J Med Chem, 1976).
# Key:
# [1] = Cytotoxicity against mouse Sarcoma 180 cells assessed as cell viability at 100 uM after 18 to 24 hrs relative to control; format: cell-based; conditions: in the assay text read “18 to 42 hrs” for “18 to 24 hrs”, read-out: Activity
# Method in brief: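 Sarcoma 180 cells were grown in medium with horse serum at 37 °C under humidified 5% CO2–95% air, with a generation time of about 18 h. Compound was added to exponentially growing cultures at about 2 × 10^4 cells/ml. The increase in cell number was measured after 18 and 42 h, and percent inhibition was calculated relative to a drug-free control.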
# Human alphaherpesvirus 1 [2] = assay: Antiviral activity against Herpes simplex virus 1 infected in African green monkey Vero cells assessed as viral titer at 400 uM after 40 hrs by plaque formation assay relative to control; format: functional
# Method in brief: (§1)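 After a 1 h adsorption at 37 °C, inoculum was removed, cells were PBS-washed, and medium with or without compound was added. Incubation was 40 h at 37 °C. Cultures were freeze-thawed three times, and lysate yield was titrated by plaque assay on Vero. Pfu given as % of drug-free culture.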
# [3] = Cytotoxicity against mouse Sarcoma 180 cells assessed as cell viability at 400 uM after 18 to 42 hrs relative to control
# Vero = assay: Cytotoxicity against African green monkey Vero cells assessed as inhibition of replication; format: cell-based; conditions: chlorocebus sabaeus
# Human alphaherpesvirus 1 [4] = assay: Antiviral activity against Herpes simplex virus 1 infected in African green monkey Vero cells assessed as viral titer at 200 uM after 40 hrs by plaque formation assay relative to control; format: functional; method in brief: as §1
SMILES,viability at 100 µM [1] [%],Activity (Human alphaherpesvirus 1 [2]) [%],viability at 400 µM [3] [%],Activity (Vero),Activity (Human alphaherpesvirus 1 [4]) [%]
Cc1ccc(S(=O)(=O)OC[C@H]2O[C@@H](n3cc(Br)c(=O)[nH]c3=O)C[C@@H]2O)cc1,65,,,,
[N-]=[N+]=NC[C@H]1O[C@@H](n2cc(Br)c(=O)[nH]c2=O)C[C@@H]1O,,54,100,,
[N-]=[N+]=NC[C@H]1O[C@@H](n2cc(Cl)c(=O)[nH]c2=O)C[C@@H]1O,,81,100,,
NC[C@H]1O[C@@H](n2cc(Br)c(O)nc2=O)C[C@@H]1O,,,,Non-toxic,1
[N-]=[N+]=NC[C@H]1O[C@@H](n2cc(I)c(=O)[nH]c2=O)C[C@@H]1O,,60,100,,
NC[C@H]1O[C@@H](n2cc(Cl)c(O)nc2=O)C[C@@H]1O,,29,100,Non-toxic,
Cc1ccc(S(=O)(=O)OC[C@H]2O[C@@H](n3cc(Cl)c(=O)[nH]c3=O)C[C@@H]2O)cc1,65,,,,
Cc1cn([C@H]2C[C@H](O)[C@@H](CN)O2)c(=O)[nH]c1=O,,3,100,Non-toxic,
NC[C@H]1O[C@@H](n2ccc(=O)[nH]c2=O)C[C@@H]1O,,101,100,,
